Key:
Pseudomonas aeruginosa [1] = experiment: Synergistic antibacterial activity against wild type Pseudomonas aeruginosa PAO1 assessed as fractional inhibitory concentration index in presence of moxifloxacin incubated for 18 hrs by broth microdilution method; type: functional
Method in brief: (§1)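 Checkerboard synergy assay. Antibiotic and adjuvant in twofold dilutions in Mueller-Hinton broth. Inoculum 5 × 10^5 CFU/mL from a 0.5 McFarland suspension, 18 h at 37 °C, MIC read by turbidity and confirmed at 590 nm. FIC = MIC in combination / MIC alone for each agent, FICI = sum. Interpreted as ≤0.5 synergy, 0.5–4 no interaction, >4 antagonism.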

Pseudomonas aeruginosa [2] = experiment: Antimicrobial activity against MDR/XDR Pseudomonas aeruginosa isolate PA260-97103 harboring GyrA Thr83Ile mutant incubated for 18 hrs by broth microdilution method; type: functional; settings: isolate PA260-97103, 18 h
Method in brief: (§2)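 Broth microdilution per CLSI: overnight cultures set to 0.5 McFarland in saline, diluted 1:50 in Mueller-Hinton broth to a final 5 × 10^5 CFU/mL, added to 2-fold serial dilutions, incubated 18 h at 37 °C; MIC is the lowest concentration without visible turbidity, confirmed at 590 nm.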

Pseudomonas aeruginosa [3] = experiment: Antimicrobial activity against MDR/XDR Pseudomonas aeruginosa isolate PA262-101856 harboring GyrA Thr83Ile mutant incubated for 18 hrs by broth microdilution method; type: functional; settings: isolate PA262-101856, 18 h; method in brief: as §2
Pseudomonas aeruginosa [4] = experiment: Antimicrobial activity against MDR/XDR Pseudomonas aeruginosa isolate 91433 devoid of GyrA Thr83Ile mutant incubated for 18 hrs by broth microdilution method; type: functional; settings: isolate 91433, 18 h; method in brief: as §2
Pseudomonas aeruginosa [5] = experiment: Antimicrobial activity against MDR/XDR Pseudomonas aeruginosa isolate 101243 devoid of GyrA Thr83Ile mutant incubated for 18 hrs by broth microdilution method; type: functional; settings: isolate 101243, 18 h; method in brief: as §2
Pseudomonas aeruginosa [6] = experiment: Synergistic antibacterial activity against MDR/XDR Pseudomonas aeruginosa isolate PA262-101856 harboring GyrA T83I mutant assessed as fractional inhibitory concentration index in presence of moxifloxacin incubated for 18 hrs by broth microdilution method; type: functional; method in brief: as §1
Pseudomonas aeruginosa [7] = experiment: Synergistic antibacterial activity against MDR/XDR Pseudomonas aeruginosa isolate 100036 harboring GyrA T83I mutant assessed as fractional inhibitory concentration index in presence of ciprofloxacin incubated for 18 hrs by broth microdilution method; type: functional; method in brief: as §1
Pseudomonas aeruginosa [8] = experiment: Synergistic antibacterial activity against MDR/XDR Pseudomonas aeruginosa isolate 101885 harboring GyrA T83I mutant assessed as fractional inhibitory concentration index in presence of moxifloxacin incubated for 18 hrs by broth microdilution method; type: functional; method in brief: as §1
Pseudomonas aeruginosa [9] = experiment: Synergistic antibacterial activity against MDR/XDR Pseudomonas aeruginosa isolate 101885 harboring GyrA T83I mutant assessed as fractional inhibitory concentration index in presence of ciprofloxacin incubated for 18 hrs by broth microdilution method; type: functional; method in brief: as §1
Pseudomonas aeruginosa [10] = experiment: Synergistic antibacterial activity against MDR/XDR Pseudomonas aeruginosa isolate 101243 devoid of GyrA T83I mutant assessed as fractional inhibitory concentration index in presence of ciprofloxacin incubated for 18 hrs by broth microdilution method; type: functional; method in brief: as §1
Pseudomonas aeruginosa [11] = experiment: Synergistic antibacterial activity against MDR/XDR Pseudomonas aeruginosa isolate PA262-101856 harboring GyrA T83I mutant assessed as fractional inhibitory concentration index in presence of minocycline incubated for 18 hrs by broth microdilution method; type: functional; method in brief: as §1
Pseudomonas aeruginosa [12] = experiment: Synergistic antibacterial activity against MDR/XDR Pseudomonas aeruginosa isolate PA260-97103 harboring GyrA T83I mutant assessed as fractional inhibitory concentration index in presence of minocycline incubated for 18 hrs by broth microdilution method; type: functional; method in brief: as §1
Pseudomonas aeruginosa [13] = experiment: Synergistic antibacterial activity against MDR/XDR Pseudomonas aeruginosa isolate 100036 harboring GyrA T83I mutant assessed as fractional inhibitory concentration index in presence of minocycline incubated for 18 hrs by broth microdilution method; type: functional; method in brief: as §1
Pseudomonas aeruginosa [14] = experiment: Synergistic antibacterial activity against MDR/XDR Pseudomonas aeruginosa isolate 91433 devoid of GyrA T83I mutant assessed as fractional inhibitory concentration index in presence of minocycline incubated for 18 hrs by broth microdilution method; type: functional; method in brief: as §1
Pseudomonas aeruginosa [15] = experiment: Synergistic antibacterial activity against MDR/XDR Pseudomonas aeruginosa isolate 101243 devoid of GyrA T83I mutant assessed as fractional inhibitory concentration index in presence of minocycline incubated for 18 hrs by broth microdilution method; type: functional; method in brief: as §1
Pseudomonas aeruginosa [16] = experiment: Synergistic antibacterial activity against MDR/XDR Pseudomonas aeruginosa isolate PA262-101856 harboring GyrA T83I mutant assessed as fractional inhibitory concentration index in presence of rifampicin incubated for 18 hrs by broth microdilution method; type: functional; method in brief: as §1
Pseudomonas aeruginosa [17] = experiment: Synergistic antibacterial activity against MDR/XDR Pseudomonas aeruginosa isolate 100036 harboring T83I mutant assessed as fractional inhibitory concentration index in presence of rifampicin incubated for 18 hrs by broth microdilution method; type: functional; method in brief: as §1
Pseudomonas aeruginosa [18] = experiment: Synergistic antibacterial activity against MDR/XDR Pseudomonas aeruginosa isolate 91433 devoid of GyrA T83I mutant assessed as fractional inhibitory concentration index in presence of rifampicin incubated for 18 hrs by broth microdilution method; type: functional; method in brief: as §1
Pseudomonas aeruginosa [19] = experiment: Antimicrobial activity against MDR/XDR Pseudomonas aeruginosa isolate PA264-104354 harboring GyrA Thr83Ile mutant incubated for 18 hrs by broth microdilution method; type: functional; settings: isolate PA264-104354, 18 h; method in brief: as §2
Pseudomonas aeruginosa [20] = experiment: Synergistic antibacterial activity against MDR/XDR Pseudomonas aeruginosa isolate PA264-104354 harboring GyrA T83I mutant assessed as fractional inhibitory concentration index in presence of minocycline incubated for 18 hrs by broth microdilution method; type: functional; method in brief: as §1
Pseudomonas aeruginosa [21] = experiment: Synergistic antibacterial activity against MDR/XDR Pseudomonas aeruginosa isolate PA264-104354 harboring T83I mutant assessed as fractional inhibitory concentration index in presence of rifampicin incubated for 18 hrs by broth microdilution method; type: functional; method in brief: as §1
Enterobacter cloacae = experiment: Antimicrobial activity against Enterobacter cloacae 117029 incubated for 18 hrs by broth dilution method; type: functional; settings: Enterobacter cloacae, 117029, 18 h
Method in brief: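 CLSI broth microdilution. Overnight cultures were adjusted to 0.5 McFarland in saline, diluted 1:50 in Mueller-Hinton broth, and inoculated at a final 5 × 10^5 CFU/mL. Compounds were tested as 2-fold serial dilutions and incubated 18 h at 37 °C. MIC was the lowest concentration with no visible turbidity, confirmed by absorbance at 590 nm.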

Klebsiella pneumoniae = experiment: Synergistic antibacterial activity against Klebsiella pneumoniae 116381 assessed as fractional inhibitory concentration index in presence of minocycline incubated for 18 hrs by broth dilution method; type: functional
Method in brief: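 Checkerboard titration of the adjuvant against the antibiotic, run under the CLSI microdilution conditions (MHB, 5 × 10^5 CFU/mL, 18 h, 37 °C). Each agent's FIC is its MIC in combination divided by its MIC alone; FICI is the sum of the two FICs. FICI ≤0.5 was read as synergy, >0.5–4.0 as no interaction, and >4.0 as antagonism.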

HepG2 [22] = experiment: Cytotoxicity against human HepG2 cells at 50 uM incubated for 48 hrs by PrestoBlue dye based fluorescence assay; type: cell-based; settings: hepg2, 48 h
HEK293 = experiment: Cytotoxicity against HEK293 cells at 50 uM incubated for 48 hrs by PrestoBlue dye based fluorescence assay; type: cell-based; settings: human, hek293, 48 h
HepG2 [23] = experiment: Cytotoxicity against human HepG2 cells at 50 uM incubated for 48 hrs in presence of 50 uM rifampicin by PrestoBlue dye based fluorescence assay; type: cell-based; settings: hepg2, 48 h

Row | SMILES | fractional inhibitory concentration index (FICI) (Pseudomonas aeruginosa [1]) | MIC (Pseudomonas aeruginosa [2]) [µg/mL] | MIC (Pseudomonas aeruginosa [3]) [µg/mL] | MIC (Pseudomonas aeruginosa [4]) [µg/mL] | MIC (Pseudomonas aeruginosa [5]) [µg/mL] | fractional inhibitory concentration index (FICI) (Pseudomonas aeruginosa [6]) | fractional inhibitory concentration index (FICI) (Pseudomonas aeruginosa [7]) | fractional inhibitory concentration index (FICI) (Pseudomonas aeruginosa [8]) | fractional inhibitory concentration index (FICI) (Pseudomonas aeruginosa [9]) | fractional inhibitory concentration index (FICI) (Pseudomonas aeruginosa [10]) | fractional inhibitory concentration index (FICI) (Pseudomonas aeruginosa [11]) | fractional inhibitory concentration index (FICI) (Pseudomonas aeruginosa [12]) | fractional inhibitory concentration index (FICI) (Pseudomonas aeruginosa [13]) | fractional inhibitory concentration index (FICI) (Pseudomonas aeruginosa [14]) | fractional inhibitory concentration index (FICI) (Pseudomonas aeruginosa [15]) | fractional inhibitory concentration index (FICI) (Pseudomonas aeruginosa [16]) | fractional inhibitory concentration index (FICI) (Pseudomonas aeruginosa [17]) | fractional inhibitory concentration index (FICI) (Pseudomonas aeruginosa [18]) | MIC (Pseudomonas aeruginosa [19]) [µg/mL] | fractional inhibitory concentration index (FICI) (Pseudomonas aeruginosa [20]) | further results
1 | Cl.Cl.Cl.Cl.Cl.Cl.NC[C@H]1O[C@H](O[C@H]2[C@H](OCCCCCCCCCCN3CCN(Cc4cccc5ccccc45)CC3)[C@@H](O)[C@H](N)C[C@@H]2N)[C@H](N)C[C@@H]1O | 0.05 | 32 | 512 | 32 | 512 | 0.09 | 0.125 - 0.133 | 0.07 | 0.13 | 0.16 | 0.04 | 0.09 | 0.031 - 0.033 | 0.19 | 0.09 | 0.02 | 0.004 - 0.012 | 0.5 | – | – | –
2 | Cl.Cl.Cl.Cl.Cl.NC[C@H]1O[C@H](O[C@H]2[C@H](OCCCCCCCCCCCCN3CCN(c4cc5c(cc4F)c(=O)c(C(=O)O)cn5C4CC4)CC3)[C@@H](O)[C@H](N)C[C@@H]2N)[C@H](N)C[C@@H]1O | – | – | – | – | – | – | – | – | – | – | – | – | – | – | – | – | – | – | 128 | 0.039 | fractional inhibitory concentration index (FICI) (Pseudomonas aeruginosa [21]): 0.039; MIC (Enterobacter cloacae): 32 µg/mL; fractional inhibitory concentration index (FICI) (Klebsiella pneumoniae): 0.063 - 0.07; Activity (HepG2 [22]): Non-Toxic; Activity (HEK293): Non-Toxic; Activity (HepG2 [23]): Non-Toxic
3 | COc1c(N2C[C@@H]3CCCN(CCCCCCCCCCCCO[C@@H]4[C@@H](O)[C@H](N)C[C@H](N)[C@H]4O[C@H]4O[C@H](CN)[C@@H](O)C[C@H]4N)[C@@H]3C2)c(F)cc2c(=O)c(C(=O)O)cn(C3CC3)c12.Cl.Cl.Cl.Cl.Cl | 0.25 | 32 | > 256 | 32 | 64 | 0.13 - 0.16 | 0.56 | 0.25 | >1 | 0.25 | 0.03 - 0.05 | 0.09 | 0.06 | 0.19 | 0.13 | 0.008 - 0.02 | 0.01 | 0.16 | 256 | 0.05 | fractional inhibitory concentration index (FICI) (Pseudomonas aeruginosa [21]): 0.02; MIC (Enterobacter cloacae): 32 µg/mL; fractional inhibitory concentration index (FICI) (Klebsiella pneumoniae): 0.063 - 78; Activity (HepG2 [22]): Non-Toxic; Activity (HEK293): Non-Toxic; Activity (HepG2 [23]): Non-Toxic
